Source: ChEMBL document CHEMBL1148650, “Synthesis and pharmacological evaluation of novel nitrobenzenic thromboxane modulators as antiplatelet agents acting on both the alpha and beta isoforms of the human thromboxane receptor” (J Med Chem, 2006)
pIC50: −log10 of the molar value.

Tests used:
[1] = target: T1, Thromboxane A2 receptor (Homo sapiens) (UniProt P21731); experiment: Displacement of [3H]SQ-29548 from TPbeta receptor (long isoform) expressed in COS7 cells at 1 nM; conditions: COS-7
T1 sequence (whole entry): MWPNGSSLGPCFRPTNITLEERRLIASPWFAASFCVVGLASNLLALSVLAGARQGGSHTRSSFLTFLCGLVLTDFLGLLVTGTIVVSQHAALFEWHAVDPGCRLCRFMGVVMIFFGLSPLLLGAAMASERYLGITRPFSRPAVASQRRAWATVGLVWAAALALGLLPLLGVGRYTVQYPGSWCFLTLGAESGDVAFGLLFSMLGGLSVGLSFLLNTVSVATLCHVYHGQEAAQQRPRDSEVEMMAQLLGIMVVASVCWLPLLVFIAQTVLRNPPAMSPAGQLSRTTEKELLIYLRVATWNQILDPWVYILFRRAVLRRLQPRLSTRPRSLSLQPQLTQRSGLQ

[2] = target: T1, Thromboxane A2 receptor (Homo sapiens); experiment: Displacement of [3H]SQ29,548 from TPalpha receptor (short isoform) expressed in COS7 cells at 1 nM; conditions: COS-7
[3] = target: T2, Thromboxane A2 receptor (Homo sapiens, UniProt P21731); experiment: Displacement of [3H]SQ29,548 from TPalpha receptor (short isoform) expressed in COS7 cells
T2 sequence (P21731 whole entry): T1 sequence (whole entry)

[4] = target: T2, Thromboxane A2 receptor; experiment: Activity at TPalpha (short isoform) receptor expressed in HEK293 cells assessed as ability to antagonize U46619-mediated calcium ion mobilization; assay type: functional, cell-based
Outline: (§1)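 HEK293 cells stably overexpressing human TPα or TPβ. Cells were loaded 1 h with Fluo-4/AM (5 µg/mL) and washed in Krebs-HEPES pH 7.4 (150 000 cells/well). Compound (10^-5 to 10^-8 M final) was added 10 min before 1 µM U46619. Fluo-4 signal was calibrated by Triton X-100 and then EGTA (Kd 385 nM) for [Ca2+]i. IC50 is the concentration halving the [Ca2+]i rise.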

[5] = target: T1, Thromboxane A2 receptor (Homo sapiens); experiment: Selectivity index, IC50 for TPalpha/IC50 for TPbeta in HEK293 cells; assay type: functional, cell-based
Outline: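 Ratio of IC50 TPα to IC50 TPβ, both from the calcium assay in stably transfected HEK293 cells. Fluo-4-loaded cells were preincubated 10 min with compound (10^-5 to 10^-8 M), then stimulated with 1 µM U46619. IC50 is the concentration inhibiting 50% of the [Ca2+]i rise.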

[6] = target: T1, Thromboxane A2 receptor (Homo sapiens); experiment: Selectivity index, IC50 for TPalpha/IC50 for TPbeta in COS7 cells; assay type: cell-based; conditions: COS-7
Outline: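 Binding used 5 × 10^5 cells in 25 mM HEPES/125 mM NaCl/10 µM indomethacin, pH 7.4, with 10 nM [3H]SQ29,548 and compound at 10^-6 to 10^-11 M, in triplicate, for 30 min at 37 °C. Nonspecific binding: 10 µM unlabeled SQ29,548. Bound ligand was counted after filtration. Index = IC50 TPα/IC50 TPβ.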

[7] = target: T2, Thromboxane A2 receptor; experiment: Displacement of [3H]SQ-29548 from TPbeta receptor (long isoform) expressed in COS7 cells
[8] = target: T2, Thromboxane A2 receptor; experiment: Activity at TPbeta (long isoform) receptor expressed in HEK293 cells assessed as ability to antagonize U46619-mediated calcium ion mobilization; assay type: functional, cell-based
Outline: as §1

[9] = target: T1, Thromboxane A2 receptor (Homo sapiens); experiment: Displacement of [3H]SQ29,548 from TPalpha receptor (short isoform) expressed in COS7 cells at 1 uM; assay type: cell-based; conditions: COS-7
[10] = target: T1, Thromboxane A2 receptor (Homo sapiens); experiment: Displacement of [3H]SQ-29548 from TPbeta receptor (long isoform) expressed in COS7 cells at 1 uM; assay type: cell-based; conditions: COS-7

Structure (SMILES)	Activity [1]	Activity [2]	pIC50 [3]	pIC50 [4]	Ratio IC50 [5]	Ratio IC50 [6]	pIC50 [7]	pIC50 [8]	Activity [9]	Activity [10]
CCCCC/N=C(\NC#N)NS(=O)(=O)c1cc([N+](=O)[O-])ccc1Nc1cc(C)cc(C)c1	53.4%	48%								
CC(C)(C)NC(=O)NS(=O)(=O)c1cc([N+](=O)[O-])ccc1Sc1ccc(Cl)cc1	31.7%	32.5%								
CCCCCCCCNC(=O)NS(=O)(=O)c1cc([N+](=O)[O-])ccc1NC1CCCCC1	24.1%	17.1%								
CCCCCNC(=O)NS(=O)(=O)c1cc([N+](=O)[O-])ccc1Nc1ccc(C)cc1C	39.9%	42.3%								
CCCCCNC(=O)NS(=O)(=O)c1cc([N+](=O)[O-])ccc1Sc1ccc(C)cc1	43%	38.5%								
CCCCCNC(=O)NS(=O)(=O)c1cc([N+](=O)[O-])ccc1Nc1cccc(C)c1	35.8%	48.5%	9.00	7.22	1.33	0.23	8.35	7.34		
CCCCNC(=O)NS(=O)(=O)c1cc([N+](=O)[O-])ccc1Oc1ccc(C)cc1	56%	55.7%	9.13	6.25	10.6	1.05	9.15	7.28		
CCCCCNC(=O)NS(=O)(=O)c1cc([N+](=O)[O-])ccc1Nc1ccc(Cl)cc1	52.7%	48.9%								
CCCCCNC(=O)NS(=O)(=O)c1cc([N+](=O)[O-])ccc1Nc1c(C)cccc1C	54%	36.5%	8.82	7.09	1.71	1.03	8.83	7.33		
CCC(C)NC(=O)NS(=O)(=O)c1cc([N+](=O)[O-])ccc1Nc1ccc(C)cc1 (stereo unspecified)									40.7%	40.4%
CCCCCNC(=O)NS(=O)(=O)c1cc([N+](=O)[O-])ccc1Oc1ccccc1C	36.8%	35.2%								
CCCCCNC(=O)NS(=O)(=O)c1cc([N+](=O)[O-])ccc1Nc1c(C)cc(C)cc1C	27.5%	27.9%								
CCCCCNC(=O)NS(=O)(=O)c1cc([N+](=O)[O-])ccc1Nc1ccc(C)cc1	34.2%	39.6%	8.58	7.30	3.69	0.75	8.45	7.87		
CCCCCCCNC(=O)NS(=O)(=O)c1cc([N+](=O)[O-])ccc1NC1CCCCC1	36.4%	29.5%	8.60	7.03	1.67	0.93	8.57	7.26		
CCCCCNC(=O)NS(=O)(=O)c1cc([N+](=O)[O-])ccc1Sc1ccc(Cl)cc1	21.3%	24.7%								
CCCCCNC(=O)NS(=O)(=O)c1cc([N+](=O)[O-])ccc1Nc1ccccc1C	45.3%	45.3%								
CCC(C)NC(=O)NS(=O)(=O)c1cc([N+](=O)[O-])ccc1Nc1c(C)cccc1C (stereo unspecified)									48.4%	42.5%
CCCCCNC(=O)NS(=O)(=O)c1cc([N+](=O)[O-])ccc1Nc1ccc(C)c(C)c1	48.7%	40.1%								
Cc1cc(Nc2ccc([N+](=O)[O-])cc2S(=O)(=O)NC(=O)NC(C)(C)C)ccc1Br	25%	28.5%								

Structure (SMILES)	Activity [1]	Activity [2]	pIC50 [3]	pIC50 [4]	Ratio IC50 [5]	Ratio IC50 [6]	pIC50 [7]	pIC50 [8]	Activity [9]	Activity [10]
CCCCCNC(=O)NS(=O)(=O)c1cc([N+](=O)[O-])ccc1Nc1cc(C)cc(C)c1	49.7%	49.7%	8.97	6.27	7.03	1.55	9.15	7.12		
CCCCCNC(=O)NS(=O)(=O)c1cc([N+](=O)[O-])ccc1Oc1ccc(C)cc1	48.5%	35.5%	8.58	6.86	2.52	4.02	9.19	7.26		
Cc1ccc(Nc2ccc([N+](=O)[O-])cc2S(=O)(=O)NC(=O)N2CCCCC2)cc1	54.2%	46.2%	9.34	7.19	1.68	0.68	9.17	7.41		
CCCCCCNC(=O)NS(=O)(=O)c1cc([N+](=O)[O-])ccc1NC1CCCCC1	42.5%	44.2%	9.15	7.09	1.76	0.67	8.97	7.34		
Cc1ccc(Oc2ccc([N+](=O)[O-])cc2S(=O)(=O)NC(=O)NC2CCCCC2)cc1	51.9%	49.8%	8.82	6.22	8.56	1.93	9.10	7.15		
Cc1ccc(Oc2ccc([N+](=O)[O-])cc2S(=O)(=O)NC(=O)NC(C)(C)C)cc1	44.7%	53.3%	8.90	7.23	1.01	0.71	8.75	7.24		
CCCCCNC(=O)NS(=O)(=O)c1cc([N+](=O)[O-])ccc1Nc1cccc(C)c1C	39%	44.6%								
CCCCCNC(=O)NS(=O)(=O)c1cc([N+](=O)[O-])ccc1Oc1cccc(C)c1	22.8%	20.1%								
CCCCCNC(=O)NS(=O)(=O)c1cc([N+](=O)[O-])ccc1Nc1cc(C)ccc1C	33.1%	28.6%								
Cc1cccc(C)c1Nc1ccc([N+](=O)[O-])cc1S(=O)(=O)NC(=O)NC(C)(C)C	46.3%	46.4%	9.11	7.24	1.85	1.4	9.25	7.51		
CCCCC/N=C(\NC#N)NS(=O)(=O)c1cc([N+](=O)[O-])ccc1Nc1ccc(C)cc1	27.2%	25.5%								
CCCCCNC(=O)NS(=O)(=O)c1cc([N+](=O)[O-])ccc1Nc1ccc(Br)c(C)c1	49.9%	32.1%	8.74	6.90	2.92	3.11	9.24	7.36		
CCCCCNC(=O)NS(=O)(=O)c1cc([N+](=O)[O-])ccc1Sc1ccccc1C	32.7%	33.4%								
Cc1ccc(Sc2ccc([N+](=O)[O-])cc2S(=O)(=O)NC(=O)NC(C)(C)C)cc1	37.7%	47%	9.11	6.53	5.32	0.44	8.76	7.26		
Cc1ccc(Nc2ccc([N+](=O)[O-])cc2S(=O)(=O)NC(=O)NC2CCCCC2)cc1	29%	31.1%								
CCCCCCNC(=O)NS(=O)(=O)c1cc([N+](=O)[O-])ccc1Oc1ccc(C)cc1	46.1%	55.2%	9.14	6.28	9	0.45	8.80	7.23		
Cc1ccc(Nc2ccc([N+](=O)[O-])cc2S(=O)(=O)NC(=O)NCc2ccccc2)cc1	49.3%	32.9%	8.72	7.19	1.43	1.62	8.93	7.35		
Cc1ccc(Nc2ccc([N+](=O)[O-])cc2S(=O)(=O)NC(=O)NC(C)(C)C)cc1	53.6%	49.5%	8.98	6.50	6.01	1.35	9.11	7.27		
